The values that follow come from ChEMBL document CHEMBL1135120, “Novel lipoic acid analogues that inhibit nitric oxide synthase” (Bioorg Med Chem Lett, 2002).

Experiment [1] has as its target T1, Nitric oxide synthase 1 (Homo sapiens, UniProt P29475). As to the kind of experiment: In vitro inhibition concentration was evaluated on the effect of conversion by Nitric Oxide synthase of [3H]L-arginine into [3H]L-citrulline.
For experiment [2], the system named is HT22 (Mus musculus). The experiment in a line: Neuroprotective effect was measured by its ability to protect mouse hippocampal neuronal HT-22 cell lines from oxidative stress caused by glutamate.
The species entered for experiment [3] is Mus musculus. As to the kind of experiment: Ability for prevention of GSH depletion was measured in mouse. The class given is functional. The method in brief: (§1)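 Glutamate-challenged HT22 cells; total intracellular GSH measured by enzymatic glutathione assay, i.e. formation of 5-thio-2-nitrobenzoic acid from GSH oxidation by 5,5'-dithiobis(2-nitrobenzoic acid).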

The target of experiment [4] is T1, Nitric oxide synthase 1. As to the kind of experiment: In vitro inhibition concentration was evaluated on the effect of conversion by Nitric Oxide synthase of [3H]L-arginine into [3H]L-citrulline; Not active up to 100 uM.
The target in experiment [5] is T1, Nitric oxide synthase 1. The experiment in a line: In vitro inhibition concentration was evaluated on the effect of conversion by Nitric oxide synthase of [3H]L-arginine into [3H]L-citrulline.
For experiment [6], the species on record is Mus musculus. As to the kind of experiment: Ability for prevention of GSH depletion was measured in mouse; Not active up to 100 uM. In kind it is functional. Summed up: as §1
In experiment [7] the test system is HT22 (Mus musculus). The experiment in a line: Neuroprotective effect was measured by its ability to protect mouse hippocampal neuronal HT-22 cell lines from oxidative stress caused by glutamate; Not active up to 100 uM.

As usually defined, the IC50 is the concentration that inhibits the measured activity by half. A high value points to weaker potency. Broadly, the EC50 is the concentration at which the effect is half-maximal.

The structures appear in SMILES notation.

T1 sequence (P29475 whole entry): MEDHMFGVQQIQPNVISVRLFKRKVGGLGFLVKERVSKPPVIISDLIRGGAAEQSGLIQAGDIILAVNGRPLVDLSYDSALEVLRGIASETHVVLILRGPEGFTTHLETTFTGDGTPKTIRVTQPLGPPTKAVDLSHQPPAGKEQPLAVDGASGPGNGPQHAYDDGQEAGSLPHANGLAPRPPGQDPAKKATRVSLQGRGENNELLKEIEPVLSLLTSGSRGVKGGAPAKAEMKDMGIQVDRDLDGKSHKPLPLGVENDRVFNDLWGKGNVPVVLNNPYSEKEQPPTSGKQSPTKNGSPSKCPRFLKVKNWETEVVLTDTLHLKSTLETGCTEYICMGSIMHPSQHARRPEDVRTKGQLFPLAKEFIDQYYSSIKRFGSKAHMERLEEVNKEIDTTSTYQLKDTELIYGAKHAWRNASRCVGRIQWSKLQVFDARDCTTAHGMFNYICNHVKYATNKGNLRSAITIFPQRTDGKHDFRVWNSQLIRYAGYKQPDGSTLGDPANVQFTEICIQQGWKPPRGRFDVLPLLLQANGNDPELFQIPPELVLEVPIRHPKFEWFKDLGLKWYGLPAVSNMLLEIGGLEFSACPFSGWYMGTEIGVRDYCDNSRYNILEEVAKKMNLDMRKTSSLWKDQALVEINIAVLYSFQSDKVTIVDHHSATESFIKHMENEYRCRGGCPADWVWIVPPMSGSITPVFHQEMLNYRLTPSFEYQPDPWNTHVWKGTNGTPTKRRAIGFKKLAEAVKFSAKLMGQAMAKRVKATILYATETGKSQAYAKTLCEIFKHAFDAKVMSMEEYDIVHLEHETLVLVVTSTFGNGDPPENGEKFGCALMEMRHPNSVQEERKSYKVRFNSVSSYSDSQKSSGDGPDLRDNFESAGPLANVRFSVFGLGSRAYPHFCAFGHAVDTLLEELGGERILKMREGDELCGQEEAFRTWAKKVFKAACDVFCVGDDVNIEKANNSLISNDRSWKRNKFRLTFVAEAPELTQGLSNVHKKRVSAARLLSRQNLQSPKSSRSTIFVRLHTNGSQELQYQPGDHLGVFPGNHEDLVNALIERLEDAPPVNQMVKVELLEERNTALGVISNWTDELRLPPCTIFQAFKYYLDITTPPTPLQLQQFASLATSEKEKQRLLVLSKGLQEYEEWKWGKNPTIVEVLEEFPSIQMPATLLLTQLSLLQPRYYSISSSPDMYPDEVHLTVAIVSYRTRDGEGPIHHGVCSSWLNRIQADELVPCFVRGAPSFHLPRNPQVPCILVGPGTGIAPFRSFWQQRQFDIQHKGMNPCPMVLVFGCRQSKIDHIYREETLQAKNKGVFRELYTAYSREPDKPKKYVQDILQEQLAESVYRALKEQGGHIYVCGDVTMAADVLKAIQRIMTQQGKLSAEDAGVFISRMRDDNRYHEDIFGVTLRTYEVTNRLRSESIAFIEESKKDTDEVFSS

The molecule `N=C(Nc1ccc(NC(=O)CCCCC2CCSS2)cc1)c1cccs1` (stereo unspecified) yielded an IC50 on Nitric oxide synthase 1 [1] of 3.5 µM. Further, the figures for the concentration giving a half-maximal response (EC50) in the experiment on HT22 (Mus musculus) [2] and in the experiment filed under Mus musculus [3] were 11.1 µM and 46.9 µM, respectively.

`N=C(Nc1ccc(CCNC(=O)CCCCC2CCSS2)cc1)c1cccs1` (stereo unspecified) gave an IC50 on Nitric oxide synthase 1 [1] of 1.04 µM. The EC50 with HT22 (Mus musculus) [2] came out at 11.7 µM; in the experiment filed under Mus musculus [3], 37.1 µM.

In the case of `O=C(O)CCCCC1CCSS1` (stereo not drawn) [LIPOIC ACID, ALPHA], the IC50 result at Nitric oxide synthase 1 [4] was “Not Active”. Also, the 50% effective concentration (EC50) in the experiment with HT22 (Mus musculus) [2] was determined as 19.6 µM; in the experiment filed under Mus musculus [3], 122 µM.

The molecule `NC(=Nc1ccc(NC(=O)CC2CCSS2)cc1)c1cccs1` (stereo unspecified) came in with a concentration for half-maximal inhibition (IC50) against Nitric oxide synthase 1 [1] of 4.4 µM. Also, the EC50 with HT22 (Mus musculus) [2] turned out to be 9.6 µM; in the experiment filed under Mus musculus [3], 11.9 µM.

Consider `N=C(Nc1ccc(CCNC(=O)CC2CCSS2)cc1)c1cccs1` (stereo unspecified), for which it took 1.15 µM to reach half-maximal inhibition against Nitric oxide synthase 1 [1] (IC50). Moreover, the figures for the EC50 with HT22 (Mus musculus) [2] and in the experiment listed under Mus musculus [3] were 1.8 µM and 12.3 µM, respectively.

For `NC(=Nc1ccc(CNC(=O)CCCCC2CCSS2)cc1)c1cccs1` (stereo unspecified), the IC50 against Nitric oxide synthase 1 [1] came to 2.3 µM. Further, the half-maximal effective concentration (EC50) in the experiment on HT22 (Mus musculus) [2] came out at 6.3 µM; in the experiment filed under Mus musculus [3], 64.8 µM.

`N=C(Nc1ccccc1)c1cccs1`: on Nitric oxide synthase 1 [5], it took 4 µM to reach half-maximal inhibition (IC50). In addition, the concentration for a half-maximal effect (EC50) entry in the experiment filed under Mus musculus [6] and in the experiment with HT22 (Mus musculus) [7] was “Not Active” in each case.
